Series [1] can be described thus: Toxicity in mouse xenografted with human HCT116 cells assessed as reduction in body weight at 0.5 mg/kg, ip qd for 21 days administration starting from 10 days after tumor cell implantation measured every 2 or 4 days till the end of the treatment period. In kind it is organism-based. To be noted: in vivo. The gist of the method:
(§1)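 Nude mice bearing HCT116 xenografts were given intraperitoneal doses on 21 consecutive days, with n = 6 per group including an untreated control group. Body weight was recorded to assess toxicity. Data are mean ± SEM, compared with the control group by Student's t test.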
(In general: Xenograft models place foreign cells or tissue in a host animal.)

Series [2] relates to HCT-116. The series can be described thus: Antitumor activity against human HCT116 cells xenografted in mouse assessed as reduction in tumor growth at 0.5 mg/kg, ip qd for 21 days administration starting from 10 days after tumor cell implantation measured every 2 or 4 days till the end of the treatment period relative to control. In kind it is functional. The conditions noted are these: HCT-116, ip, read-out: TGI. The gist of the method:
(§2)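 HCT116 xenografts in nude mice; intraperitoneal dosing on 21 consecutive days; tumour growth inhibition (TGI) versus untreated control, with body weight recorded. n = 6 mice per group; mean ± SEM; significance by Student's t test versus control.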

In series [3] the test system is HCT-116. The experiment in a line: Antiproliferative activity against human HCT116 cells assessed as reduction in cell viability incubated for 72 hrs by CCK8 assay. Format: functional, cell-based. The conditions noted are these: HCT-116, 72 h. For orientation: Tetrazolium assays rely on reduction of a dye to a coloured formazan, in cell work by metabolically active cells.

The next series deals with MDA-MB-435. The series can be described thus: Antiproliferative activity against human MDA-MB-435 cells assessed as reduction in cell viability incubated for 72 hrs by CCK8 assay. In kind it is functional, cell-based. The conditions noted are these: MDA-MB-435, 72 h.
The test system of the next series is A549. The series can be described thus: Antiproliferative activity against human A549 cells assessed as reduction in cell viability incubated for 72 hrs by CCK8 assay. Format: functional, cell-based. To be noted: A549, 72 h.
Series [4] deals with T1, DNA topoisomerase 1 (Escherichia coli (strain K12)) (UniProt P06612).
T1 sequence (whole entry): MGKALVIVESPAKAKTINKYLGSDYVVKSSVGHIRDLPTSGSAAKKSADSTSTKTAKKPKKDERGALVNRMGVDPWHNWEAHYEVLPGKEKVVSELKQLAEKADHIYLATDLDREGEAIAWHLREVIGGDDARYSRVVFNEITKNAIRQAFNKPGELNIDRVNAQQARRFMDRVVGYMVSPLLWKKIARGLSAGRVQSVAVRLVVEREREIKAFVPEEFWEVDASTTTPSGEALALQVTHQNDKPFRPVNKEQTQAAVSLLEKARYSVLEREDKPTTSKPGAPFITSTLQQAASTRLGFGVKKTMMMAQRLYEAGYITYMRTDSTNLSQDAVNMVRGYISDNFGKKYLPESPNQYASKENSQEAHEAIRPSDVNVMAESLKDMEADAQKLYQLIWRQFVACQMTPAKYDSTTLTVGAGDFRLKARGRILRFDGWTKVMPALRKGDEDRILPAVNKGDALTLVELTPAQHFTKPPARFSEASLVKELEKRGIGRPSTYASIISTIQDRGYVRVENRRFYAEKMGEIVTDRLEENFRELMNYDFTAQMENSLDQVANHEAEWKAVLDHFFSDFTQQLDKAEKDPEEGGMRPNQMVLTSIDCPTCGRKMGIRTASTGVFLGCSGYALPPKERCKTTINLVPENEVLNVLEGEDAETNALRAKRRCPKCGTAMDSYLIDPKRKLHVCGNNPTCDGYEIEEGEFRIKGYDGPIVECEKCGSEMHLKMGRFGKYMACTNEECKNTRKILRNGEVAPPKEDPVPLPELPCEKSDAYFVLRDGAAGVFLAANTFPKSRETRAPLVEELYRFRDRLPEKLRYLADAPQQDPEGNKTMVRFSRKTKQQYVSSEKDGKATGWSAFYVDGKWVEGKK
The experiment in a line: Inhibition of Escherichia coli Top1 assessed as decrease in relaxation of supercoiled pBR322 plasmid DNA at 100 uM using supercoiled pBR322 plasmid DNA as substrate incubated for 15 mins by agarose gel electrophoresis analysis.

In series [5] the target is DNA topoisomerase 2-alpha (Homo sapiens) (UniProt P11388). The series can be described thus: Inhibition of human Top2alpha assessed as decrease in relaxation of supercoiled pBR322 plasmid DNA at 100 uM using supercoiled pBR322 plasmid DNA as substrate incubated for 30 mins by agarose gel electrophoresis analysis.
Sequence of DNA topoisomerase 2-alpha (Homo sapiens) (P11388 whole entry): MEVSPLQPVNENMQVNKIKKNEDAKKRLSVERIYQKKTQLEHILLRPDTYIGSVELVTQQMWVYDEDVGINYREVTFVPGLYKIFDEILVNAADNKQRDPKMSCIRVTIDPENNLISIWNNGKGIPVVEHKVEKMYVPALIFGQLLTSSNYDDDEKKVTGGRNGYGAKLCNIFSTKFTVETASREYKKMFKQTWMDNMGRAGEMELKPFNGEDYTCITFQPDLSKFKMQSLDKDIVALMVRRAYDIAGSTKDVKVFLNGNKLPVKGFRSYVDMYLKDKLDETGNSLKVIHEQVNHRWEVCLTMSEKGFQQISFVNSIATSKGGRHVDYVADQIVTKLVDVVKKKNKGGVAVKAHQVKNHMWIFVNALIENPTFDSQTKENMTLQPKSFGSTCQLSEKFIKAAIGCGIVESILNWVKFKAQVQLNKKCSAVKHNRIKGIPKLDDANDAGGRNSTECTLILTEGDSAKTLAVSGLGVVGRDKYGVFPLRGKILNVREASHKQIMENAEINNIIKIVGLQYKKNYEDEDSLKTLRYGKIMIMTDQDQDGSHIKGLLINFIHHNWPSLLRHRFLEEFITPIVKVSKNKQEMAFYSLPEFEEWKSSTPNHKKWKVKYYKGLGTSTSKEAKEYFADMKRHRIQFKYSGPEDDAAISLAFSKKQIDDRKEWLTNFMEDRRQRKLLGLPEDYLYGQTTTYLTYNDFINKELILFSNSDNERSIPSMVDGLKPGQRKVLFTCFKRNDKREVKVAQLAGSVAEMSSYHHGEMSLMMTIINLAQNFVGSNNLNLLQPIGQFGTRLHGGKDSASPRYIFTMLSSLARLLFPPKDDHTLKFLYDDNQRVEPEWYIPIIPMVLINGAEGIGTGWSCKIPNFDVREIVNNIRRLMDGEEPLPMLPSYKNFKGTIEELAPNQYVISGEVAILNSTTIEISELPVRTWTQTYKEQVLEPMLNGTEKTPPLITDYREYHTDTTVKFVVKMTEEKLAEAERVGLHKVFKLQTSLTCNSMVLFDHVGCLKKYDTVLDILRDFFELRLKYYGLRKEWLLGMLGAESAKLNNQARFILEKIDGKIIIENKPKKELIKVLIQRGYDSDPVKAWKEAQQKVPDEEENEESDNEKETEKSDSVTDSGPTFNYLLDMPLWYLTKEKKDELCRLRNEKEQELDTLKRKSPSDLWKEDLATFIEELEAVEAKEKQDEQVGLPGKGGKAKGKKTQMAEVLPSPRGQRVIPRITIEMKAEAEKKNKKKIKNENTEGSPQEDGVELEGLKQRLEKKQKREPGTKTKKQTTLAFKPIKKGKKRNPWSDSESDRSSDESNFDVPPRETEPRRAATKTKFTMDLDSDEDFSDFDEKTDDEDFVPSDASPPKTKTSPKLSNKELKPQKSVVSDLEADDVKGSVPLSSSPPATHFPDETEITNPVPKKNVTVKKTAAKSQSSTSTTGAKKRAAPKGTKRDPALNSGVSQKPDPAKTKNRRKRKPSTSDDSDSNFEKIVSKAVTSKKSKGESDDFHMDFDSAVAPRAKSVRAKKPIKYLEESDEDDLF
Another series has as its system K562. The series can be described thus: Antiproliferative activity against human K562 cells assessed as reduction in cell viability incubated for 72 hrs by CCK8 assay. Format: functional, cell-based. To be noted: K562, 72 h.
For the next series, the system named is PC-3. The series can be described thus: Antiproliferative activity against human PC3 cells assessed as reduction in cell viability incubated for 72 hrs by CCK8 assay. In kind it is functional, cell-based. The conditions noted are these: PC-3, 72 h.
A short description of series [6]: Antiproliferative activity against human MV-3 cells assessed as reduction in cell viability incubated for 72 hrs by CCK8 assay. In kind it is functional, cell-based. The conditions noted are these: MV-3, 72 h.
A further series relates to BEL-7404 tumor cell line. The experiment in a line: Antiproliferative activity against human Bel7404 cells assessed as reduction in cell viability incubated for 72 hrs by CCK8 assay. Format: functional, cell-based. The conditions noted are these: BEL-7404, 72 h.
The test system of a further series is SK-HEP1. The experiment in a line: Antiproliferative activity against human SKHEP1 cells assessed as reduction in cell viability incubated for 72 hrs by CCK8 assay. The conditions noted are these: SK-HEP1, 72 h. Format: functional, cell-based.
Series [7] can be described thus: Antiproliferative activity against human SW579 cells assessed as reduction in cell viability incubated for 72 hrs by CCK8 assay. Format: functional, cell-based. The conditions noted are these: SW579, 72 h.
In the next series the test system is NCI-H446. The experiment in a line: Antiproliferative activity against human NCI-H446 cells assessed as reduction in cell viability incubated for 72 hrs by CCK8 assay. Format: functional, cell-based. To be noted: NCI-H446, 72 h.
Series [8] has as its target T1, DNA topoisomerase 1 (Escherichia coli (strain K12)). The experiment in a line: Poison activity at Escherichia coli Top1 assessed as increase in […] band intensity at 100 uM using supercoiled pUC19 plasmid DNA as substrate incubated for 30 mins by agarose gel electrophoresis analysis. The gist of the method:
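Supercoiled pUC19 plasmid DNA incubated with Top1 and test compound at 100, 50, 25 and 12.5 μM. Lanes: DNA alone, DNA + Top1, and DNA + Top1 + camptothecin (100 μM) as reference. Products resolved on gel to follow Top1-mediated relaxation.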

The nature of series [9]: Aqueous solubility of compound at pH 7.4. In kind it is physicochemical.
For series [10], the system named is HCT-116. The experiment in a line: Antitumor activity against human HCT116 cells xenografted in mouse assessed as reduction in tumor growth at 16 mg/kg, ip qd for 21 days administration starting from 10 days after tumor cell implantation measured every 2 or 4 days till the end of the treatment period relative to control. In kind it is functional. The conditions noted are these: HCT-116, ip, read-out: TGI. The gist of the method:
as §2

Series [11] can be described thus: Toxicity in mouse xenografted with human HCT116 cells assessed as reduction in body weight at 16 mg/kg, ip qd for 21 days administration starting from 10 days after tumor cell implantation measured every 2 or 4 days till the end of the treatment period. In kind it is organism-based. The conditions noted are these: in vivo. The gist of the method:
as §1

The values below come from ChEMBL document CHEMBL4376872, “Scaffold Hopping of Natural Product Evodiamine: Discovery of a Novel Antitumor Scaffold with Excellent Potency against Colon Cancer” (J Med Chem, 2020).

SMILES strings stand for the structures. The source made the active and inactive calls. No cut-off for these calls is given here. Where only a bound is given, the exact number is not on record here.

In the case of `CC[C@@]1(O)C(=O)OCc2c1cc1n(c2=O)Cc2cc3c(CN(C)C)c(O)ccc3nc2-1` [TOPOTECAN], in series [1], the Activity entry is “Toxic”. Also, the inhibition in vivo at 0.5 mg/kg in the series with HCT-116 [2] stood at 68.5%.
With `CN1c2ccccc2C(=O)N2CCn3c(cc4cc(Cl)ccc43)C21` (centres undefined), the IC50 came to 4.4 µM in the series with HCT-116 [3], 13.5 µM in the series with MDA-MB-435 and 27.7 µM in the series with A549. In series [4], the inhibition entry is “Active”. Besides, in [5], the inhibition result was “inactive”.
With `CC[C@@]1(O)C(=O)OCc2c1cc1n(c2=O)Cc2cc3ccccc3nc2-1` [CAMPTOTHECIN], the IC50 with HCT-116 [3] is 0.02 µM; with MDA-MB-435 it was 2.7 µM; with A549 it was 2.8 µM; in the series with K562 it was under 0.003 µM; in the series on PC-3 it was 2.4 µM; in series [6], 0.003 µM. For the same molecule, the IC50 is 0.4 µM with BEL-7404 tumor cell line, 0.9 µM in the series with SK-HEP1, 0.7 µM in series [7] and over 200 µM in the series on NCI-H446. Also, the result in series [8] was Active.
For the molecule `COc1ccc2c(c1)cc1n2CCn2c-1[n+](C)c1ccc(F)cc1c2=O`, the IC50 in the series with HCT-116 [3] is 87.2 µM; in the series with MDA-MB-435, over 200 µM; in the series on A549 it was over 200 µM. The solubility in [9] was determined as 850 µg/mL. The inhibition in vivo at 16 mg/kg in the series with HCT-116 [10] is 66.6%. In addition, the Activity result in [11] is “Non-Toxic”.

What is called IC50 is the midpoint of a concentration-inhibition curve. By solubility is commonly meant how much of the substance goes into solution per volume. Low readings indicate little dissolved substance, high ones much dissolved substance.
